The values that follow come from ChEMBL document CHEMBL1154414, “In vitro and in vivo activities of T-705 against arenavirus and bunyavirus infections” (Antimicrob Agents Chemother, 2007).

Test [1] concerns Punta Toro virus. The test can be described thus: Antiviral activity against 500 PFU Punta Toro virus Adames infected C57BL/6 mouse assessed as animals with detectable virus level in liver at 10 mg/kg, po twice daily administered 24 hrs post viral challenge measured on day 3 of viral infection. It is filed as functional. The gist of the method: (§1)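 T-705 was suspended in 0.4% carboxymethylcellulose and given by oral gavage twice daily. Mice were infected subcutaneously with PTV. Five mice per group (10 placebo) were sacrificed on day 3 or 4. Liver homogenate or serum was serially diluted onto triplicate LLC-MK2 monolayers, and CPE was read at 6–8 days. The detection limit was 2.8 log10 CCID50 per 0.1 g liver or 0.1 ml serum.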

Test [2] deals with Punta Toro virus. The test can be described thus: Antiviral activity against 50 PFU Punta Toro virus Adames infected C57BL/6 mouse assessed as animals with detectable virus level in serum at 10 mg/kg, po twice daily administered 24 hrs post viral challenge measured on day 3 of viral infection. It is filed as functional. The essentials: as §1
Test [3] concerns Punta Toro virus. The test can be described thus: Antiviral activity against 5000 PFU Punta Toro virus Adames infected C57BL/6 mouse assessed as mean serum ALT levels at 30 mg/kg, po twice daily administered 24 hrs post viral challenge measured on day 3 of viral infection. It is filed as functional. The gist of the method: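 C57BL/6 mice received subcutaneous PTV, then oral gavage twice daily for 5–7 days. T-705 was given in 0.4% CMC and ribavirin in saline. Five mice per group (10 placebo) were killed on day 3 or 4, and serum was collected. ALT activity was measured by kinetic assay. Three sham-infected mice set baselines.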

In test [4] the test system is Pichinde virus. Nature of the test: Antiviral activity against Pichinde virus An 4763 infected Syrian golden hamster assessed as mean viral titer per 0.1 mL of serum at 20 mg/kg, po twice daily for 7 days administered 72 hrs post viral-challenge measured on day 7 of viral infection. Type of test: functional. The essentials: (§2)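 Hamsters (groups of 15, placebo 25-30) were dosed orally by gavage twice daily (drug suspended in 0.4% CMC) after bilateral intraperitoneal challenge with 65 PFU. Five per group were killed on day 7. Liver homogenate or serum was serially diluted onto triplicate B-SC-1 wells, CPE was read at 6-8 days, and the 50% endpoint was taken. Range was 2.8-9.5 log10 CCID50/0.1 g or 0.1 ml, with undetectable assigned <2.8.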

For test [5], the system named is Pichinde virus. Nature of the test: Antiviral activity against Pichinde virus An 4763 infected Syrian golden hamster assessed as animals with detectable virus level in serum at 20 mg/kg, po twice daily for 7 days administered 72 hrs post viral-challenge measured on day 7 of viral infection. Type of test: functional. The gist of the method: as §2
Test [6] concerns Punta Toro virus. Nature of the test: Antiviral activity against 500 PFU Punta Toro virus Adames infected C57BL/6 mouse assessed as animals with detectable virus level in liver at 30 mg/kg, po twice daily administered 24 hrs post viral challenge measured on day 3 of viral infection. Type of test: functional. The gist of the method:
as §1

Test [7] relates to Rift Valley fever virus. The test can be described thus: Antiviral activity against Rift Valley fever virus MP-12 assessed as inhibition of virus-induced visual cytopathic effect after 3 to 5 days. Type of test: functional, organism-based. The gist of the method:
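Virus in medium with 2% FBS was used at the CCID50 that gave maximal CPE. Half-log drug dilutions (DMSO stock, ≤1% DMSO at the top concentration) were added at infection. EC50 was derived by regression analysis.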
(In general: Protection from cytopathic effect is a common read-out in antiviral testing.)

For test [8], the system named is Punta Toro virus. Nature of the test: Antiviral activity against 50 PFU Punta Toro virus Adames infected C57BL/6 mouse assessed as animals with detectable virus level in liver at 30 mg/kg, po twice daily administered 24 hrs post viral challenge measured on day 3 of viral infection. It is filed as functional. The essentials: as §1
The test system of test [9] is Pichinde virus. The test can be described thus: Antiviral activity against Pichinde virus An 4763 infected Syrian golden hamster assessed as mean viral titer per 0.1 g of liver at 40 mg/kg, po twice daily for 7 days administered 4 hrs before viral-challenge measured on day 7 of viral infection. It is filed as functional. The gist of the method:
as §2

Test [10] has as its system Punta Toro virus. Nature of the test: Antiviral activity against 500 PFU Punta Toro virus Adames infected C57BL/6 mouse assessed as mean serum ALT levels at 10 mg/kg, po twice daily administered 24 hrs post viral challenge measured on day 3 of viral infection. It is filed as functional. The gist of the method: (§3)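 Subcutaneous PTV infection was followed by oral gavage twice daily with drug suspended in 0.4% CMC. Serum was collected from 5 sacrificed mice per group (10 placebo) on day 3 or 4. ALT activity was measured by kinetic assay, and sham-infected mice set the baselines.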

For test [11], the system named is Punta Toro virus. The test can be described thus: Antiviral activity against 500 PFU Punta Toro virus Adames infected C57BL/6 mouse assessed as animals with detectable virus level in serum at 30 mg/kg, po twice daily administered 24 hrs post viral challenge measured on day 3 of viral infection. Type of test: functional. The gist of the method: as §1
In test [12] the test system is Punta Toro virus. Nature of the test: Antiviral activity against 50 PFU Punta Toro virus Adames infected C57BL/6 mouse assessed as mean day of death at 10 mg/kg, po twice daily for 5 days administered 24 hrs post viral challenge. Type of test: functional. The gist of the method: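 Groups of 15 mice (25–30 placebo) were inoculated subcutaneously with PTV. Drug in 0.4% carboxymethylcellulose was given by oral gavage twice daily.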

The subject of test [13] is Pichinde virus. Nature of the test: Antiviral activity against Pichinde virus An 4763 infected Syrian golden hamster assessed as animals with detectable virus level in serum at 20 mg/kg, po twice daily for 7 days administered 24 hrs post viral-challenge measured on day 7 of viral infection. Type of test: functional. The essentials:
as §2

Test [14] concerns Punta Toro virus. Nature of the test: Antiviral activity against 500 PFU Punta Toro virus Adames infected C57BL/6 mouse assessed as mean viral titer per 0.1 mL of serum at 10 mg/kg, po twice daily administered 24 hrs post viral challenge measured on day 3 of viral infection. It is filed as functional. The essentials:
(§4)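 Mice were infected subcutaneously with PTV and dosed by oral gavage twice daily; 5 per group (10 placebo) were killed on day 3 or 4. Liver homogenate or serum was serially diluted onto triplicate LLC-MK2 monolayers, and CPE was read 6–8 days later. 50% endpoints gave log10 CCID50 per 0.1 g liver or 0.1 ml serum. Detection range was 2.8–9.5; undetectable samples were assigned <2.8.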

The subject of test [15] is Pichinde virus. The test can be described thus: Antiviral activity against Pichinde virus An 4763 infected Syrian golden hamster assessed as animals with detectable virus level in liver at 40 mg/kg, po twice daily for 7 days administered 4 hrs before viral-challenge measured on day 7 of viral infection. Type of test: functional.
Test [16] concerns Pichinde virus. Nature of the test: Antiviral activity against Pichinde virus An 4763 infected Syrian golden hamster assessed as mean day of death at 20 mg/kg, po twice daily for 7 days administered 24 hrs post viral-challenge. It is filed as functional. The essentials:
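Groups of 15 hamsters (placebo 25-30) were challenged intraperitoneally (bilateral, 65 PFU) and dosed twice daily by oral gavage in 0.4% CMC for 5 to 7 days.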

Test [17] has as its system Punta Toro virus. Nature of the test: Antiviral activity against 5000 PFU Punta Toro virus Adames infected C57BL/6 mouse assessed as animals with detectable virus level in liver at 10 mg/kg, po twice daily administered 24 hrs post viral challenge measured on day 3 of viral infection. It is filed as functional. The gist of the method: as §4
In test [18] the test system is Pichinde virus. Nature of the test: Antiviral activity against Pichinde virus An 4763 infected Syrian golden hamster assessed as mean viral titer per 0.1 mL of serum at 20 mg/kg, po twice daily for 7 days administered 24 hrs post viral-challenge. Type of test: functional. The essentials:
as §2

Test [19] concerns Pichinde virus. Nature of the test: Antiviral activity against Pichinde virus An 4763 in Vero cells assessed as inhibition of virus-induced visual cytopathic effect after 7 to 8 days. Type of test: functional, organism-based. The gist of the method:
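Subconfluent (50-70%) Vero cells were infected with virus in 2% FBS medium at the CCID50 giving maximal CPE. Half-log drug dilutions were added at infection. EC50 was obtained by regression analysis.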

The subject of test [20] is Punta Toro virus. Nature of the test: Antiviral activity against 50 PFU Punta Toro virus Adames infected C57BL/6 mouse assessed as mean serum ALT levels at 30 mg/kg, po twice daily administered 24 hrs post viral challenge measured on day 3 of viral infection. It is filed as functional. The gist of the method: as §3
Test [21] has as its system Pichinde virus. Nature of the test: Antiviral activity against Pichinde virus An 4763 infected Syrian golden hamster assessed as mean viral titer per 0.1 mL of serum at 50 mg/kg, po twice daily for 7 days administered 24 hrs post viral-challenge measured on day 7 of viral infection. Type of test: functional. The gist of the method:
as §2

Usually EC50 stands for the concentration giving half of the maximal effect. In the case of `NC(=O)c1nc(F)cnc1O` [FAVIPIRAVIR], the Activity in test [1] turned out to be 0%; in [2], 100%; in [3] it was 521 IU/L; in [5], 100%; in test [6] it was 60%; in test [8], 40%. Also, the Activity in [10] turned out to be 3302 IU/L; in test [11], 80%; in [12], 5.8 days; in test [13] it was 100%; in test [15] it was 20%; in [16], 9.5 days. The Activity was determined as 20% in [17] and 199 IU/L in test [20]. Also, the log10CCID50 in [4] is recorded as >8.6; in test [9], <3.2; in test [14], 7.1; in test [18] it was >9; in [21] it was <5.1. The concentration giving a half-maximal response (EC50) in test [7] was found to be 32 µM; in test [19], 6 µM.
Regarding `NC(=O)c1ncn([C@@H]2O[C@H](CO)[C@@H](O)[C@H]2O)n1` [RIBAVIRIN], the Activity stood at 20% in [1]; 60% in test [2]; 1491 IU/L in [3]; 100% in test [5]; 60% in test [6]; 20% in test [8]. Further, the Activity amounted to 2150 IU/L in test [10]; 80% in test [11]; 5.3 days in test [12]; 80% in [13]; 20% in [15]; 18 days in test [16]. Further, the Activity was 0% in test [17] and 131 IU/L in test [20]. In addition, the log10CCID50 is given as 6.8 in test [4]; <3.2 in test [9]; 6.7 in test [14]; <5.1 in test [18]; <3.5 in [21]. Besides, the EC50 in test [7] amounted to 53 µM; in [19], 13 µM.
